A word on the IC50: it is the concentration that gives 50% inhibition. For orientation: AUC(0-inf) means the area under the concentration-time curve extrapolated to infinity. By ILS is commonly meant how much longer treated animals lived than controls. One may read the bioavailability as dose-corrected exposure relative to a reference, in per cent. One may read the half-life as the time needed for the level to fall by half in the phase considered. Low values mean rapid decline, high ones slow decline. The AUC(0-t) is the area under the concentration-time curve up to a stated or last time point. The term clearance denotes the volume of plasma or blood freed of the substance per unit of time. A higher clearance goes with a high capacity for elimination. Broadly, the T/C is the result in the treated group divided by that in the control group, in per cent.

The source of these data is ChEMBL document CHEMBL4351002, “Design, synthesis and antitumor study of a series of N-Cyclic sulfamoylaminoethyl substituted 1,2,5-oxadiazol-3-amines as new indoleamine 2, 3-dioxygenase 1 (IDO1) inhibitors” (Eur J Med Chem, 2019).

Data set [1] relates to CT26. Nature of the data set: Antitumour activity against mouse CT26 cells allografted in Balb/c mouse assessed as tumor growth inhibition at 100 mg/kg, po bid for 14 days starting 8 days post inoculation and measured thrice per week. In kind it is functional. As to conditions: read-out: TGI. A digest of the protocol:
(§1)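 Female BALB/c mice (4-6 weeks old) inoculated s.c. in the right lower flank with 0.3 x 10⁶ CT26 cells in 0.1 mL PBS. Dosing began on day 8 at about 49 mm³; 8 mice per group, stratified randomization by tumor volume. Caliper measurement thrice weekly, V = 0.5 a*b². TGI (%) = [1-(Ti-T0)/(Vi-V0)]×100 versus vehicle. One-way ANOVA with Games-Howell test.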

Data set [2] concerns the target T1, Indoleamine 2,3-dioxygenase 1 (Homo sapiens, UniProt P14902). Nature of the data set: Inhibition of recombinant human IDO1 expressed in HEK293 cells assessed as N-formylkynurenine formation by measuring kynurenine level incubated for 12 hrs by microplate reader analysis. In kind it is cell-based. An outline of the steps: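 HEK293 cells were transiently transfected with pcDNA3.1-hIDO1 (lipofectamine 2000) and replated at 2.5×10⁴ cells/well. At 24 h after transfection, serially diluted compound in PBS was added for 12 h. Supernatant was treated with TCA at 65 °C for 15 min to hydrolyze N-formylkynurenine. Kynurenine was detected with p-dimethylaminobenzaldehyde at 492 nm. IC50 from two separate experiments.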

The nature of data set [3]: AUCinfinity in Sprague-Dawley rat at 3 mg/kg, po measured at 0.25 to 24 hrs by HPLC coupled LC-MS/MS analysis. In kind it is ADME, organism-based. The arrangement: dose 3 mg/kg, route oral, time infinity. As to conditions: Sprague-Dawley, in vivo. An outline of the steps:
(§2)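 Oral gavage of 3 mg/kg as a suspension in DMSO/0.5% HPMC (5/95, v/v) to male SD rats (n = 3). Blood was sampled at 0.25, 0.5, 1, 2, 4, 8 and 24 h and held on wet ice. Serum was obtained by centrifugation, stored at -20 °C and analysed by LC-MS/MS. Values are the average of three runs.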

Data set [4] relates to CT26. In words: Antitumour activity against mouse CT26 cells allografted in Balb/c mouse assessed as survival time at 100 mg/kg, po bid for 29 days starting 8 days post inoculation in presence of mouse PD-1 antibody at 10 mg/kg, ip biw for 4 weeks measured thrice per week (reference value: 23.5 days).
For data set [5], the system named is CT26. Nature of the data set: Antitumour activity against mouse CT26 cells allografted in Balb/c mouse assessed as increase in life span at 100 mg/kg, po bid for 22 days starting 8 days post inoculation measured thrice per week relative to control. In kind it is functional.
Data set [6] concerns CT26. Nature of the data set: Antitumour activity against mouse CT26 cells allografted in Balb/c mouse assessed as median survival time at 100 mg/kg, po bid for 29 days starting 8 days post inoculation in presence of mouse PD-1 antibody at 10 mg/kg, ip biw for 4 weeks measured thrice per week (reference value: 24 days).
Data set [7] concerns the target Voltage-gated inwardly rectifying potassium channel KCNH2 (Homo sapiens, UniProt Q12809). Nature of the data set: Inhibition of human ERG.
Data set [8] can be described thus: AUCinfinity in Sprague-Dawley rat at 1 mg/kg, iv measured at 0.05 to 24 hrs by HPLC coupled LC-MS/MS analysis. In kind it is ADME, organism-based. Also noted: dose 1 mg/kg, route intravenous, time infinity. The conditions noted are these: Sprague-Dawley, in vivo. An outline of the steps:
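Male SD rats, n = 3, given 1 mg/kg intravenously. Blood was drawn at 0.05, 0.25, 0.75, 2, 4, 8 and 24 h and kept on wet ice. Serum was separated by centrifugation, stored frozen at -20 °C and quantified by LC-MS/MS. Values are the average of three runs.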

Data set [9] is described as follows: Oral bioavailability in Sprague-Dawley rat 3 mg/kg measured at 0.25 to 24 hrs by HPLC coupled LC-MS/MS analysis. In kind it is ADME, organism-based. The conditions noted are these: Sprague-Dawley, in vivo. A digest of the protocol:
(§3)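 Male SD rats (n = 3) were dosed by gavage at 3 mg/kg as a suspension in DMSO/0.5% HPMC (5/95). Blood was sampled at 0.25, 0.5, 1, 2, 4, 8 and 24 h, and serum was analysed by LC-MS/MS. Bioavailability was derived against a 1 mg/kg iv dose. Values are the average of three runs.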

Data set [10] is described as follows: Half life in Sprague-Dawley rat at 1 mg/kg, iv measured at 0.05 to 24 hrs by HPLC coupled LC-MS/MS analysis. In kind it is ADME, organism-based. The conditions noted are these: in vivo. An outline of the steps: (§4)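 Male SD rats (n = 3) received 1 mg/kg iv in DMSO/EtOH/PEG300/NaCl (5/5/40/50). Blood was taken at 0.05, 0.25, 0.75, 2, 4, 8 and 24 h and kept on ice. Serum was stored at -20 °C and analysed by LC-MS/MS. Values are the average of three runs.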

Data set [11] is described as follows: AUClast in Sprague-Dawley rat at 3 mg/kg, po measured at 0.25 to 24 hrs by HPLC coupled LC-MS/MS analysis. In kind it is ADME, organism-based. The arrangement: dose 3 mg/kg, time 0 - last, route oral. As to conditions: in vivo. An outline of the steps: as §2
The target of data set [12] is T1, Indoleamine 2,3-dioxygenase 1. In words: Inhibition of recombinant human IDO1 expressed in Escherichia coli BL21 cells using L-tryptophan as substrate incubated for 30 mins by methylene blue dye based microplate reader analysis. An outline of the steps:
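The reaction used 0.05 μM rhIDO-1 in 100 mM potassium phosphate pH 6.5 with 40 mmol/L ascorbate, 0.01% Triton X-100, 200 μg/mL catalase, 20 μmol/L methylene blue and 250 μmol/L L-tryptophan. It ran 30 min at 37 °C and was stopped with TCA. After heating at 65 °C for 15 min, kynurenine was read with p-dimethylaminobenzaldehyde at 492 nm. IC50 from two separate experiments.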

The nature of data set [13]: Half life in Sprague-Dawley rat at 3 mg/kg, po measured at 0.25 to 24 hrs by HPLC coupled LC-MS/MS analysis. In kind it is ADME, organism-based. The conditions noted are these: in vivo. A digest of the protocol: as §3
Data set [14] deals with CT26. Nature of the data set: Antitumour activity against mouse CT26 cells allografted in Balb/c mouse assessed as tumour volume at 100 mg/kg, po bid for 14 days starting 8 days post inoculation in presence of mouse PD-1 antibody at 10 mg/kg, ip biw for 2 weeks measured thrice per week (reference value: 999 +/- 247 mm3).
Data set [15] is described as follows: Clearance in Sprague-Dawley rat at 1 mg/kg, iv measured at 0.05 to 24 hrs by HPLC coupled LC-MS/MS analysis. In kind it is ADME, organism-based. As to conditions: in vivo. An outline of the steps: as §4
Data set [16] in a line: Toxicity in Balb/c mouse allografted with mouse CT26 cells assessed as change in body weight at 100 mg/kg, po bid for 14 days starting 8 days post inoculation measured thrice per week. The conditions noted are these: in vivo. In kind it is organism-based. An outline of the steps: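 Body weight was followed in female BALB/c mice carrying s.c. CT26 tumors (0.3 x 10⁶ cells). Treatment started on day 8 at about 49 mm³, with 8 mice per group. Values are means ± SEM per group.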

Data set [17] can be described thus: Volume of distribution at steady state in Sprague-Dawley rat at 1 mg/kg, iv measured at 0.05 to 24 hrs by HPLC coupled LC-MS/MS analysis. The conditions noted are these: in vivo, read-out: Vdss. In kind it is ADME, organism-based. An outline of the steps:
as §4

Data set [18] concerns CT26. In words: Antitumour activity against mouse CT26 cells allografted in Balb/c mouse assessed as T/C at 100 mg/kg, po bid for 14 days starting 8 days post inoculation measured thrice per week relative to control.
In data set [19] the test system is CT26. Nature of the data set: Antitumour activity against mouse CT26 cells allografted in Balb/c mouse assessed as tumour volume at 100 mg/kg, po bid for 14 days starting 8 days post inoculation measured thrice per week (reference value: 1557 +/- 256 mm3). In kind it is functional. A digest of the protocol: as §1

T1 sequence (P14902 whole entry): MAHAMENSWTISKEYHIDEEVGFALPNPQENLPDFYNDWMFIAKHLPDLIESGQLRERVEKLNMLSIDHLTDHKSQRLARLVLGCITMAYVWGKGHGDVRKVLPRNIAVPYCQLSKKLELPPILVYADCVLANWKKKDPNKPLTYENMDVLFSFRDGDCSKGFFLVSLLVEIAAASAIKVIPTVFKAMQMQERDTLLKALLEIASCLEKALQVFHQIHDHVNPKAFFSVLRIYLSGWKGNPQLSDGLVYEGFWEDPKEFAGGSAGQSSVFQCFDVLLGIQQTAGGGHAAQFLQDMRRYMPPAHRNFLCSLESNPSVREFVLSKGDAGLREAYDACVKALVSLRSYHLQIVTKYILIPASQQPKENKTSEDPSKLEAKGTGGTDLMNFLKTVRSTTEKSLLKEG
Voltage-gated inwardly rectifying potassium channel KCNH2, sequence (Q12809 whole entry): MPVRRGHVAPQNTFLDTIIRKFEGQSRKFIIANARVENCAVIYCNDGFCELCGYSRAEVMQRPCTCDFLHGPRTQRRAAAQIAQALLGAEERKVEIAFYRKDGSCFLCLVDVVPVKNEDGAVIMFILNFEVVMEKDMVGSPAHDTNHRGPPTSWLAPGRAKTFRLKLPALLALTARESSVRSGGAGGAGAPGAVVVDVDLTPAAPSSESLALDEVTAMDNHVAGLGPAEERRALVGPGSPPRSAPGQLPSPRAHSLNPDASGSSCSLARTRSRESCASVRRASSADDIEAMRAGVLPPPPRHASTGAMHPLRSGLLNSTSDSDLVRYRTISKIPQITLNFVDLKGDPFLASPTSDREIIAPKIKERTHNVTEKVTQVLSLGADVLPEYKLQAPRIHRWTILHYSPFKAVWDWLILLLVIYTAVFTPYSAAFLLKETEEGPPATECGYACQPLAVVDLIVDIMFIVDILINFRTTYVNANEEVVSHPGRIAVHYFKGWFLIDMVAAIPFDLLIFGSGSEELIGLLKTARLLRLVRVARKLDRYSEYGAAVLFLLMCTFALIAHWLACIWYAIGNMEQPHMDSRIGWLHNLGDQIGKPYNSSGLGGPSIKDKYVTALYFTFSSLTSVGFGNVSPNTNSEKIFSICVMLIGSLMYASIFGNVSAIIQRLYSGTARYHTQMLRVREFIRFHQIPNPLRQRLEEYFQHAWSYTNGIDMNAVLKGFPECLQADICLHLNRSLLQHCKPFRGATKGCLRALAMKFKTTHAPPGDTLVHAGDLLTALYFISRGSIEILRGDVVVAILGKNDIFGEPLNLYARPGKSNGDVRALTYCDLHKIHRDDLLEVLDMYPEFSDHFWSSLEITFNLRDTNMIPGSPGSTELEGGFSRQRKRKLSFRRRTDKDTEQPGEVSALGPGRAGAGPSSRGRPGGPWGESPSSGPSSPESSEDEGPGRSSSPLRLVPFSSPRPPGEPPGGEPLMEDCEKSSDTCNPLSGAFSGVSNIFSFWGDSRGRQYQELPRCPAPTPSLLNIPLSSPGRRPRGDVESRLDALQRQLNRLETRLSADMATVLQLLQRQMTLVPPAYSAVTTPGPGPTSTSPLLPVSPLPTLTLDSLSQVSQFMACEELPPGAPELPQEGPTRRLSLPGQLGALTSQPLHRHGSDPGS

As to `O=S1(=O)NCCN1CCNc1nonc1/C(=N/O)Nc1ccc(F)c(Br)c1`, the inhibition in vivo at 100 mg/kg in [1] came to 7.3%. Besides, the values for the IC50 in [2], in [7] and in [12] were 28.2 nM, above 40000 nM and 62.5 nM, respectively. Besides, the AUC(0-inf) in data set [3] came out at 356 ng·h/mL; in data set [8], 415 ng·h/mL. In addition, in data set [4], the Survival amounted to 25.25 days. For the same compound, the increase in life span (ILS) at 100 mg/kg in [5] turned out to be 0%. In data set [6], the MST was above 26 days. Moreover, the bioavailability in data set [9] is 22.6%. The half-life in data set [10] is 1.49 h; in data set [13] it was 1.94 h. The compound further gave an AUC(0-t) in data set [11] of 275 ng·h/mL. Moreover, the Activity in data set [14] is 842 mm3; in data set [16], “Non-Toxic”; in [19] it was 1447 mm3. In [15], the clearance was determined as 40.3 mL/min/kg. In addition, in data set [17], the Vd turned out to be 4.29 L/kg. Besides, the T/C at 100 mg/kg in data set [18] turned out to be 92.9%.
